CR mimetic SO = yeast age-related superoxide inhibition as caloric restriction mimetic | superoxide response (% of plate mean), % at 10 µM | 330,000 tested, 0.18% active | S. cerevisiae aged cells, superoxide DHE fluorescence; hits give low values;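 active = superoxide response under a set limit, about three screen SD below normal, cut at about 65% in these data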;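 also: yeast aged for seven days with compound at 30 °C before DHE staining; 100% = average MFI of all compound-treated wells on the plate with controls excluded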
AI-2 QS modul = Vibrio harveyi AI-2 quorum sensing modulation. Vibrio harveyi JMH597 AI-2 luminescence/OD600 ratio, 9 h; hits give low values; strain lacks LuxN and CqsS sensors; 0 = neutral-control median. activity change, % at 7.5 µM. 300,000 tested, 0.4% active. AID 2094; in the data active = activity change below about -75%, passing the limit was not always enough;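 also: luminescence divided by OD600 gain over 9 h not by final OD600 alone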
HIF activator = HIF pathway transcriptional activation. 300,000 tested, 0.32% active. U2OS HRE-luciferase reporter, luminescence; normalized: DMSO 0%, desferrioxamine 100%. activation, % at 7.5 µM (by protocol);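 active = mean activation of at least 10% of the iron chelator positive control signal, with at least half of replicates also reaching 10%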
NRP1-CendR mod = alters CendR peptide binding to human NRP-1; O14786; FAM-RPARPAR peptide binding to NRP-1, fluorescence polarization; inhibition, % at 25 µM; 360,000 tested, 0.85% active;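 active = inhibition or corrected inhibition above about 18%, plus a signal ratio from 0.5 to 1.5, limit read from the data, passing the limit was not always enough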
Target sequence (O14786 whole entry, looked up): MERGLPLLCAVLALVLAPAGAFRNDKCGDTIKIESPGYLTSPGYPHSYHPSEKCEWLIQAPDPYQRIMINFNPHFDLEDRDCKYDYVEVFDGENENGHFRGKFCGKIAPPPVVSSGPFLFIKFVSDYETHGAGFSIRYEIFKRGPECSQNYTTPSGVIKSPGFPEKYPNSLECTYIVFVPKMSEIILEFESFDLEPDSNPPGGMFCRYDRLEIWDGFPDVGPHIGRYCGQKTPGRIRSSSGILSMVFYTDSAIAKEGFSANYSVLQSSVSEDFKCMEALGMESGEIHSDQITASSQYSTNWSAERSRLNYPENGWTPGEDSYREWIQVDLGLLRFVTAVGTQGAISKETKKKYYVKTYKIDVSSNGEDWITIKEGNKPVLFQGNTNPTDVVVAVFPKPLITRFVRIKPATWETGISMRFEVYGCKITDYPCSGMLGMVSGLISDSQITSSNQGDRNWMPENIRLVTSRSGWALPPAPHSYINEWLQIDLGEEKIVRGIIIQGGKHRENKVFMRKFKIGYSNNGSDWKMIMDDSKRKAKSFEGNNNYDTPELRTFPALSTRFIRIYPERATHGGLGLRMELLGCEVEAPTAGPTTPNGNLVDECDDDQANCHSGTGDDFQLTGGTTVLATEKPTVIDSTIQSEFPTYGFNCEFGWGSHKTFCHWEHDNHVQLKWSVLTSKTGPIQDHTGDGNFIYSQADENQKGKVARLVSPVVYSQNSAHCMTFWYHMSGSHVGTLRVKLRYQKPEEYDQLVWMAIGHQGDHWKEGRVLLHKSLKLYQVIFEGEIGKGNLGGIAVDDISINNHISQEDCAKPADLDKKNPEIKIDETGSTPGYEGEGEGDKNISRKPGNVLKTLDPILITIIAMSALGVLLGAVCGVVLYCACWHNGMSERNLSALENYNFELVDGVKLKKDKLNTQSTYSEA
T cruzi repl = T. cruzi replication inhibition; T. cruzi beta-gal in NIH3T3, luminescence, 90 h; inhibition, % (test concentration not listed); 300,000 tested, 1.4% active;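 active = mean inhibition across valid replicates above about 55%, limit read from the data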;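 also: signal also drops with host cell toxicity which is not excluded here; 0% = plate median of DMSO wells and 100% = zero luminescence signal; higher percent means less beta-gal luminescence so fewer parasites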
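System – NIH/3T3 host cells with β-galactosidase reporter T. cruzi · Doses – single 50 nL compound addition per well in DMSO · Reagent – 5000 T. cruzi trypomastigotes/well · Medium – Low-serum DMEM with 2% FBS · Timing – ≥90 h infection period, 3 h prior cell attachment · Evaluation – parasite load inhibition, % · Technique – GalScreen luminescence, 60 min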
V-ATPase pH = alters yeast V-ATPase proton transport | 350,000 tested, 0.37% active | S. cerevisiae, pHLuorin cytosolic pH fluorescence | response, % at 10 µM; in the data active = response mostly above about 7.3%, no sharp cut-off; inactive = mostly below about 5.4%; also: actives read high
The depositor's hits bear a star; ? = inconclusive; . = not tested or not shown; ! = repeats disagree. Sampled rows, rich in hits. Any-hit rate of the full collection: about 3%.

SMILES	CR mimetic SO	AI-2 QS modul	HIF activator	NRP1-CendR mod	T cruzi repl	V-ATPase pH
Cc1ccc2nc(N/N=C\c3ccc([N+](=O)[O-])o3)nc(-c3ccccc3)c2c1	118	0	0	-17	80*	-6
CCCCC1=CC2=C(c3ccco3)C(=O)C(C)(OC(=O)c3ccc(OC)cc3)C(=O)C2=CN1CCOC (stereo unspecified)	97	24	0	28*	1	1
Cc1ccc(/C=C/C(=O)NCc2ccncc2)cc1	104	-5	0	-7	-4	1
N#Cc1cc([N+](=O)[O-])ccc1Oc1cccc(/C=N/NC(=O)c2cccc(Cl)c2)c1	108	36	0	7	68*	1
O=C(NC(CSCc1ccccc1)C(=O)N/N=C/c1ccc(O)cc1O)c1ccc([N+](=O)[O-])cc1 (stereo unspecified)	93	52	42*	-10	26	6
Cc1csc(NC(C)c2nc3cc(C(F)(F)F)ccc3n2CCCO)n1 (stereo unspecified)	.	21	0	35*	-8	-2
O=C(c1ccc(Cn2c(=S)[nH]c3ccc(N4CCOCC4)cc3c2=O)cc1)N1CCN(c2ccc(F)cc2)CC1	104	7	4	0	85*	0
CN(C)S(=O)(=O)c1ccc(C(=O)OCC2CC2(Cl)Cl)cc1 (stereo unspecified)	108	-77*	0	-1	4	3
Fc1cccc(/C=N/Nc2nccnc2Cl)c1	99	-5	78*	10	-10	-1
Cc1cccc(N(CC(=O)NC2CCCC2)C(=O)c2cc3cc4cccc(C)c4nc3s2)c1C	103	21	0	-5	57*	-62
Oc1cccc(C(O)CNCc2ccc(-c3ccccc3)cc2)c1 (stereo unspecified)	93	9	0	28*	28	1
CCOc1ccc(C(=O)/C=C/Nc2ccc(S(=O)(=O)Nc3cc(C)nc(C)n3)cc2)cc1	100	31	0	.	9	.
CC(=O)Oc1ccc(OC(C)=O)c(S(=O)(=O)c2ccc(C)c(C)c2)c1	101	21	0	-14	1	-1
Cc1ccc(-c2nnc(Nc3ccc(CC(N)=O)cc3)c3ccccc23)cc1	88	9	0	-6	60*	4
COc1cc(CN2CCCC(C(=O)c3ccccc3SC)C2)cc(OC)c1 (stereo unspecified)	92	-3	0	13	68*	8
CC(C)(C)c1ccc(C(=O)NNC(=S)NC(=O)c2cccnc2)cc1	128	?	3	2	29	4
CN(CCc1ccccn1)Cc1ccc(Cl)c(Cl)c1	97	-18	0	2	62*	1
Cc1cccc(NCc2ccccc2O)c1C	101	20	0	42*	-1	-4
Cc1occc1C(=O)N1N=C(C2CC2)CC1(O)C(F)(F)F (stereo unspecified)	92	13	0	34*	2	6
Cc1ccc(C)c(OCCCCCn2ccnc2)c1	107	1	0	5	72*	4
Cc1ccc(SCCOCCN2CC(C)OC(C)C2)cc1 (stereo unspecified)	90	7	0	16	57*	-4
CCOC(=O)c1c(C)[nH]c(C(=O)Cn2c(=O)c3c(ncn3CC)n(Cc3ccccc3)c2=O)c1C	96	31	-1	-13	27	-6
O=C(CNS(=O)(=O)c1ccccc1)Nc1cccc([N+](=O)[O-])c1	85	-8	1	12	11	-1
CC1Oc2ccccc2N(Cc2ccccc2F)C1=O (stereo unspecified)	89	14	0	.	-5	.
CC(=O)NCc1ccc(C(=O)CCl)cc1	106	42	0	-1	61*	0
O=C(/C=C/c1cn(-c2ccccc2)nc1-c1cccnc1)N1CCCCC1	108	21	1	3	20	1
CC(=O)O/N=C/c1c(N2CCOCC2)n(C)c2ccccc12	108	28	0	-13	61*	-1
COCCN(C(=O)CN1CCCc2ccccc21)c1c(N)n(Cc2ccccc2)c(=O)[nH]c1=O	96	11	0	26*	-9	4
O=C(/C=C\Nc1ccc2c(c1)OCO2)c1ccc2c(c1)OCO2	101	81	1	-22	8	-5
CCN1/C(=C/c2cc[n+](C)cc2)C=Cc2cc(C)ccc21	122	.	.	-53	.	3

Screening data as filed in PubChem.
